Data from ChEMBL document CHEMBL1125919, “Water-soluble cholesteryl-containing phosphorothioate monogalactosides: synthesis, properties, and use in lowering blood cholesterol by directing plasma lipoproteins to the liver” (1991).

Key:
Homo sapiens [1] = species on record: Homo sapiens; test: Carbohydrate in the Lipoprotein -deficient serum(LPDS) along with compound was measured in human serum; format: functional
How it was run: (§1)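 Human serum (1.6 mL) mixed with 0.4 mL of a 10 mM glycolipid solution in PBS (2 mM final), or with PBS alone, for 10 min at room temperature. Density-gradient ultracentrifugation in KBr/NaCl then gave VLDL (d<1.006), LDL (1.006–1.063), HDL (1.063–1.210) and LPDS (d>1.210 g/mL) fractions. Each fraction was dialyzed against PBS and assayed for cholesterol and carbohydrate, reported as total μg per fraction.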

Homo sapiens [2] = species on record: Homo sapiens; test: Carbohydrate in the Total along with compound was measured in human serum; format: functional; how it was run: as §1
Homo sapiens [3] = species on record: Homo sapiens; test: Carbohydrate in the high density lipoprotein (HDL) along with compound was measured in human serum; format: functional; how it was run: as §1
Homo sapiens [4] = species on record: Homo sapiens; test: Carbohydrate in the low density lipoprotein (LDL) along with compound was measured in human serum; format: functional; how it was run: as §1
Homo sapiens [5] = species on record: Homo sapiens; test: Cholesterol in the Lipoprotein -deficient serum(LPDS) along with compound was measured in human serum; format: functional; how it was run: as §1
Homo sapiens [6] = species on record: Homo sapiens; test: Cholesterol in the Total along with compound was measured in human serum; format: functional; how it was run: as §1
Homo sapiens [7] = species on record: Homo sapiens; test: Cholesterol in the high density lipoprotein (HDL) along with compound was measured in human serum; format: functional; how it was run: as §1
Homo sapiens [8] = species on record: Homo sapiens; test: Cholesterol in the low density lipoprotein (LDL) along with compound was measured in human serum; format: functional; how it was run: as §1
Homo sapiens [9] = species on record: Homo sapiens; test: Cholesterol in the very low density lipoprotein (VLDL) along with compound was measured in human serum; format: functional; how it was run: as §1
[10] = Ratio of carbohydrate in HDL to cholesterol level in HDL; format: functional
How it was run: (§2)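 Same serum incubation (2 mM final, 10 min, room temperature) and density-gradient fractionation into LDL and HDL. The ratio is μg carbohydrate per μg total cholesterol in each fraction. Values in parentheses compare the ratio with the PBS-only serum lipoproteins.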

[11] = Ratio of carbohydrate in LDL to cholesterol level in LDL; format: functional; how it was run: as §2
Homo sapiens [12] = species on record: Homo sapiens; test: Carbohydrate in the very low density lipoprotein (VLDL) along with compound was measured in human serum; format: functional; how it was run: as §1
Homo sapiens [13] = species on record: Homo sapiens; test: Carbohydrate in the high density lipoprotein (HDL) along with compound was measured in human serum
Rattus norvegicus [14] = species on record: Rattus norvegicus; test: Effects of N-acetyl-galactosamine on compound stimulated liver association of [125I]LDL measured in serum of rats; format: functional
How it was run: (§3)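 Glycolipid mixed with [125I]LDL at 0.3 mg/mg apolipoprotein or with [125I]HDL at 1.0 mg/mg, then held 10 min at room temperature. The mixture was given intravenously at 50 μg apolipoprotein/kg to pentobarbital-anaesthetized male Wistar rats. N-acetylgalactosamine, N-acetylglucosamine (both 400 mg/kg) or PBS was preinjected 1 min before. At 5 min, TCA-precipitable serum radioactivity and liver-associated radioactivity were measured as % of dose. Mean ± SEM, 3–4 rats; Wilcoxon two-sample test.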

Rattus norvegicus [15] = species on record: Rattus norvegicus; test: Effects of N-acetyl-glucosamine on compound stimulated liver association of [125I]HDL measured in liver of rats; format: functional; how it was run: as §3
Rattus norvegicus [16] = species on record: Rattus norvegicus; test: Effects of N-acetyl-glucosamine on compound stimulated liver association of [125I]HDL measured in preinjcted rats; format: functional; how it was run: as §3
Rattus norvegicus [17] = species on record: Rattus norvegicus; test: Effects of N-acetyl-glucosamine on compound stimulated liver association of [125I]LDL measured in liver of rats; format: functional; how it was run: as §3
Rattus norvegicus [18] = species on record: Rattus norvegicus; test: Effects of N-acetyl-glucosamine on compound stimulated liver association of [125I]-LDL measured in serum of rats; format: functional; how it was run: as §3
Rattus norvegicus [19] = species on record: Rattus norvegicus; test: Effects of N-acetyl-galactosamine on compound stimulated liver association of [125I]HDL measured in liver of rats; format: functional; how it was run: as §3
Rattus norvegicus [20] = species on record: Rattus norvegicus; test: Effects of N-acetyl-galactosamine on compound stimulated liver association of [125I]HDL measured in serum of rats; format: functional; how it was run: as §3
Rattus norvegicus [21] = species on record: Rattus norvegicus; test: Effects of N-acetyl-galactosamine on compound stimulated liver association of [125I]LDL measured in liver of rats; format: functional; how it was run: as §3
Homo sapiens [22] = species on record: Homo sapiens; test: Carbohydrate in the very low density lipoprotein (VLDL) along with compound was measured in human serum

SMILES | Carbohydrate (Homo sapiens [1]) | Carbohydrate (Homo sapiens [2]) | Carbohydrate (Homo sapiens [4]) | Cholesterol (Homo sapiens [5]) | Cholesterol (Homo sapiens [6]) | Cholesterol (Homo sapiens [7]) | Cholesterol (Homo sapiens [8]) | Cholesterol (Homo sapiens [9]) | Ratio [10] | Ratio [11] | Carbohydrate (Homo sapiens [12]) | Carbohydrate (Homo sapiens [13]) | further results
CC(C)CCCC(C)C1CCC2C3CC=C4CC(OCCOCCOCCOCCOP(O)(=S)OCCOCCOCCSC5OC(CO)C(O)C(O)C5O)CCC4(C)C3CCC12C (stereo not given) | 1720 µg | 2730 µg | 520 µg | 66 µg | 1947 µg | 484 µg | 1296 µg | 101 µg | 0.81 | 0.4 | 100 µg | – | Carbohydrate (Homo sapiens [3]): 390 µg
CC(C)CCCC(C)C1CCC2C3CC=C4CC(OCCOCCOCCOCCOP(O)(=S)OCCSC5OC(CO)C(O)C(O)C5O)CCC4(C)C3CCC12C (stereo not given) | 1590 µg | 2710 µg | 580 µg | 85 µg | 1885 µg | 500 µg | 1161 µg | 108 µg | 0.92 | 0.5 | 80 µg | 460 µg | –
CC(C)CCCC(C)C1CCC2C3CC=C4CC(OCCOCCOCCOCCOP(O)(=S)OCCO[C@@H]5O[C@H](CO)[C@H](O)[C@H](O)[C@H]5O)CCC4(C)C3CCC12C (stereo not given in full) | 1710 µg | 2790 µg | 480 µg | 70 µg | 1850 µg | 627 µg | 1048 µg | 104 µg | 0.8 | 0.45 | 100 µg | 500 µg | Dose (Rattus norvegicus [14]): 92.2%; Dose (Rattus norvegicus [15]): 22.2%; Dose (Rattus norvegicus [16]): 61.1%; Dose (Rattus norvegicus [17]): 61.6%; Dose (Rattus norvegicus [18]): 29.3%; Dose (Rattus norvegicus [19]): 5.8%; Dose (Rattus norvegicus [20]): 78.8%; Dose (Rattus norvegicus [21]): 5.1%; Carbohydrate (Homo sapiens [22]): 100 µg
